Data reported in article PMC10213863 (Cell Reports Medicine, 2023).
pIC50: −log10 of the molar value.

Key:
TLR9 [1] = target: T1, TLR9 (Homo sapiens, UniProt Q9NR96); assay: Human PBMC assay, ODN2216-induced IFN-α; type: cell-based
T1 sequence (Q9NR96 26-1032): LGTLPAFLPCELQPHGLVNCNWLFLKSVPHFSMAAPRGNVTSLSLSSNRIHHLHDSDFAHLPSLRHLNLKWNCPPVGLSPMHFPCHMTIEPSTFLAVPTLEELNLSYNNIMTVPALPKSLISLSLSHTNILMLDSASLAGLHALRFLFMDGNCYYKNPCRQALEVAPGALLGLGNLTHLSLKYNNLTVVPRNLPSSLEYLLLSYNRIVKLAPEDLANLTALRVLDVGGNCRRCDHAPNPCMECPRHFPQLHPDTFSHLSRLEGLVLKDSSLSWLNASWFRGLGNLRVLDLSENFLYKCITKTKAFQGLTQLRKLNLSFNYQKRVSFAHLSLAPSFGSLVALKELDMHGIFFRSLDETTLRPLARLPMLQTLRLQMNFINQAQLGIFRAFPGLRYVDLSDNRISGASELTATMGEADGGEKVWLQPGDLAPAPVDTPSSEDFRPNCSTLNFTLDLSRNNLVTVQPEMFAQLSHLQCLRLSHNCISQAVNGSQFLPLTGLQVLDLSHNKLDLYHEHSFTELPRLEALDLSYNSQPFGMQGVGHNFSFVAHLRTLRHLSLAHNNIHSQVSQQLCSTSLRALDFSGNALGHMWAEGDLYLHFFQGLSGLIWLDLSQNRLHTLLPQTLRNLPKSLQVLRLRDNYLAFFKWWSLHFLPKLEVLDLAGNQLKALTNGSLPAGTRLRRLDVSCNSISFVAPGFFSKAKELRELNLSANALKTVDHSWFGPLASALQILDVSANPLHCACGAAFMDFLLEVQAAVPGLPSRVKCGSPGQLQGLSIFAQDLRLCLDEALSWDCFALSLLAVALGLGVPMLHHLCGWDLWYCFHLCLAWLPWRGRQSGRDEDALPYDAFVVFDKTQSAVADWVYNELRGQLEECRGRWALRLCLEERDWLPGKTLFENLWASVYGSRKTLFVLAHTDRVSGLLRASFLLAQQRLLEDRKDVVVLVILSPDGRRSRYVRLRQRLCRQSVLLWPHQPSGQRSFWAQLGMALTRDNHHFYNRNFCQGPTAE
Method in brief: (§1)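 Human PBMCs were pre-incubated 30 min with test compound, then stimulated with the respective TLR or IL-1R agonist at doses from earlier work. Cytokines in supernatants were quantified by immunoassay. Viability across the dose range was checked by CellTiter-Glo.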

TLR9 [2] = target: TLR9 (Mus musculus, UniProt Q9EQU3); assay: Murine whole blood assay, ODN-IFN-α; type: cell-based
Method in brief: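 Fresh human blood or 129/Sv mouse blood was taken into citrate and diluted 1:1 with RPMI1640. It was pre-incubated 30 min at 37°C, 5% CO2 with increasing concentrations of test compound or 0.25% v/v DMSO (final). Blood was then stimulated with TLR agonists at doses from earlier work, or with R848 (3 μM), and cytokines were quantified. Viability was checked by ATPlite luminescence.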

TLR7/8 = assay: Human PBMC cytokine release, TLR7/8 agonists ssRNA or R848; type: cell-based; settings: human PBMCs, IL-6 as readout
TLR7 = target: T2, TLR7 (Mus musculus, UniProt P58681); assay: Acute cytokine release in vivo assay, TLR7 agonist; settings: 129/Sv mice; single p.o. dose 1.5 or 15 mg/kg
T2 sequence (P58681 27-1050): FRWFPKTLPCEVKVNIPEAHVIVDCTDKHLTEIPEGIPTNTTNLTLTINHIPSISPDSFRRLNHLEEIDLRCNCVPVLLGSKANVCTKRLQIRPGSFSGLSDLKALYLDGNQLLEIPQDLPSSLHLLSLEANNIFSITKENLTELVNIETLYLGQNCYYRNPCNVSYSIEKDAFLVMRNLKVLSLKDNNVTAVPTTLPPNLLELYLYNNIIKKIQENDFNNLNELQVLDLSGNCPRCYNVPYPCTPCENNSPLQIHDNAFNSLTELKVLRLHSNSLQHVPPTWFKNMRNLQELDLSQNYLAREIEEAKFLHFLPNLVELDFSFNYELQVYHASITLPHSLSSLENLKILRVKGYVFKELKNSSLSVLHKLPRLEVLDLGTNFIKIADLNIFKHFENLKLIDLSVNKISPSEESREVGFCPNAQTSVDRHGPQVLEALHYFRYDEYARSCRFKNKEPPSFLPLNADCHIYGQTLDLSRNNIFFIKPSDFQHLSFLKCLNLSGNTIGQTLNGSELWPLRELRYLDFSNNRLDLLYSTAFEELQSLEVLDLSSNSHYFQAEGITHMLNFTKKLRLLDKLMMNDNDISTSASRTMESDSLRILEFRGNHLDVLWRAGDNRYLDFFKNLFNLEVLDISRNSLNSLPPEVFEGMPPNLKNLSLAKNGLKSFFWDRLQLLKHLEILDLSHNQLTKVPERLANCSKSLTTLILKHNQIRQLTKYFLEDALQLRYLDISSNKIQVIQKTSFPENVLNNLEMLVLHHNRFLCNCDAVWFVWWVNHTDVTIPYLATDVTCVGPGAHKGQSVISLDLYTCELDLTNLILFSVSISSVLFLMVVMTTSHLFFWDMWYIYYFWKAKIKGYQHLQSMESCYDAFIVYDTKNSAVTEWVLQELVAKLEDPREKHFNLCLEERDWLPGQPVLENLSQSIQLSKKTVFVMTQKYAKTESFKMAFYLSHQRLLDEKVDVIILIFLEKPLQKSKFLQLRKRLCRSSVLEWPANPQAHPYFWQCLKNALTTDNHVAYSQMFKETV
Method in brief: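 129/Sv mice (5 per group) got test compound orally in 0.5% methylcellulose/0.5% Tween-80, or vehicle alone. At 1 h they were injected i.v. with the TLR agonist (line 1: 20 μg R0006; line 2: CpG1585), each pre-complexed with 140 μg DOTAP in HBSS. At 3 h, EDTA blood was taken. Plasma IFN-α (both lines) and TNF were measured by ELISA, single technical replicate per mouse. Serum drug levels were measured by LC-MS/MS.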

[3] = test system: immune-complex stimulated ISG panel in PBMCs; assay: Five-gene ISG panel in PBMCs stimulated with SLE immune complexes; type: cell-based, human; settings: MHV370 0.1 μM
Method in brief: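 PBMCs were pre-treated 30 min with test compound, HCQ or 0.1% DMSO, then stimulated 20 h with SLE serum pre-complexed with U-937 necrotic extract. RNA was extracted and ISGs quantified by qRT-PCR with the 2−ΔΔCt method against 18S rRNA, using biological replicates. Global ISG induction was derived by normalizing each ISG's relative induction to 100%.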

TLR1/2 = TLR1/2 (Homo sapiens, UniProt O60603+Q15399); assay: Human PBMC cytokine secretion, TLR1/2 agonist; type: cell-based; settings: human PBMCs; up to 10 μM; n = 5 donors, data not shown
Method in brief: as §1

Chain of TLR9 (Mus musculus, UniProt Q9EQU3) (Q9EQU3 26-1032): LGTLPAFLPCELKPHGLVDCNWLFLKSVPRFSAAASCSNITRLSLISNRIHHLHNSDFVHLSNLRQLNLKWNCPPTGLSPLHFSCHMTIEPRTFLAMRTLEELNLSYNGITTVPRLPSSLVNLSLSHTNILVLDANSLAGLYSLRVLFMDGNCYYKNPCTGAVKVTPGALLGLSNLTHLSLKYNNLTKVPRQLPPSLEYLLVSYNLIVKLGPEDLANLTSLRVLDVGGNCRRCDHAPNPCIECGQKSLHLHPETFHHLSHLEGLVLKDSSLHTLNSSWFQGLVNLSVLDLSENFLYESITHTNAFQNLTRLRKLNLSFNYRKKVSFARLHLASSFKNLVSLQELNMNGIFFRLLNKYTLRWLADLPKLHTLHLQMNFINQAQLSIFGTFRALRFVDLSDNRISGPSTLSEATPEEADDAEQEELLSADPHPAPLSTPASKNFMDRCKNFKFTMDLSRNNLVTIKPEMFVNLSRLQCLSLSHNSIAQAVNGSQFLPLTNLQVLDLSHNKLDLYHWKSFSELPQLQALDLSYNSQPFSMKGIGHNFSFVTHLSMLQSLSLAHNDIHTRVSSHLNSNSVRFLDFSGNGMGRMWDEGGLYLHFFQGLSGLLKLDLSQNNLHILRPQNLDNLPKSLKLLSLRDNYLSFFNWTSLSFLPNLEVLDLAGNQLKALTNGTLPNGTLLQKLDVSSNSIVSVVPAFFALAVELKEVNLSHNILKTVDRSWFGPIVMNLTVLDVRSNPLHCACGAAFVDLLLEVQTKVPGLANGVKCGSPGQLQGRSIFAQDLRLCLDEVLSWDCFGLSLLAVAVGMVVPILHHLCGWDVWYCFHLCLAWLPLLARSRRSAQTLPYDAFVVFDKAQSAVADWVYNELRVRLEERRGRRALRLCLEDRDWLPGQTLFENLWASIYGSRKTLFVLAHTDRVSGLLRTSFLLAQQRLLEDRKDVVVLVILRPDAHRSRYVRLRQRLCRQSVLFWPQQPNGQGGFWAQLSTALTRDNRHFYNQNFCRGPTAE
Chain of TLR1/2 (Q15399 25-786): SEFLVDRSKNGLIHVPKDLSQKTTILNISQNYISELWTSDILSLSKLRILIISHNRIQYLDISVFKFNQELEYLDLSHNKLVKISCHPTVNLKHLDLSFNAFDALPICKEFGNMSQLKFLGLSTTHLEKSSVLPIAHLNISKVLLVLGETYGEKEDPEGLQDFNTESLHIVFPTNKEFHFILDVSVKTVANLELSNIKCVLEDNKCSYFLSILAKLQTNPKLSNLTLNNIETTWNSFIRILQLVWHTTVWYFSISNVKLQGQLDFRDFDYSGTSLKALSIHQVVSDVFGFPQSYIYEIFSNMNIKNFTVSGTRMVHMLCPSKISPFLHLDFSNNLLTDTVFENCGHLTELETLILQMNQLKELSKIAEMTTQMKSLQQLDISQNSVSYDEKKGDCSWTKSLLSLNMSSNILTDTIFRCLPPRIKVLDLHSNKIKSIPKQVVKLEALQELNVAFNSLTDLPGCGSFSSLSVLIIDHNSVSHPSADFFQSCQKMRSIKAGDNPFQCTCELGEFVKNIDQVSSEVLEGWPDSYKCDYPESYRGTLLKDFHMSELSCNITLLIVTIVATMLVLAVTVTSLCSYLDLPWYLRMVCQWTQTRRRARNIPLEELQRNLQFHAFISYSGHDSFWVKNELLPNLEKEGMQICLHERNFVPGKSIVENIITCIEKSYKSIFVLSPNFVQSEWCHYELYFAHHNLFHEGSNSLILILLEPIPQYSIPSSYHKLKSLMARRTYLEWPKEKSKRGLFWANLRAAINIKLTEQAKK
Chain of TLR1/2 (O60603 21-784): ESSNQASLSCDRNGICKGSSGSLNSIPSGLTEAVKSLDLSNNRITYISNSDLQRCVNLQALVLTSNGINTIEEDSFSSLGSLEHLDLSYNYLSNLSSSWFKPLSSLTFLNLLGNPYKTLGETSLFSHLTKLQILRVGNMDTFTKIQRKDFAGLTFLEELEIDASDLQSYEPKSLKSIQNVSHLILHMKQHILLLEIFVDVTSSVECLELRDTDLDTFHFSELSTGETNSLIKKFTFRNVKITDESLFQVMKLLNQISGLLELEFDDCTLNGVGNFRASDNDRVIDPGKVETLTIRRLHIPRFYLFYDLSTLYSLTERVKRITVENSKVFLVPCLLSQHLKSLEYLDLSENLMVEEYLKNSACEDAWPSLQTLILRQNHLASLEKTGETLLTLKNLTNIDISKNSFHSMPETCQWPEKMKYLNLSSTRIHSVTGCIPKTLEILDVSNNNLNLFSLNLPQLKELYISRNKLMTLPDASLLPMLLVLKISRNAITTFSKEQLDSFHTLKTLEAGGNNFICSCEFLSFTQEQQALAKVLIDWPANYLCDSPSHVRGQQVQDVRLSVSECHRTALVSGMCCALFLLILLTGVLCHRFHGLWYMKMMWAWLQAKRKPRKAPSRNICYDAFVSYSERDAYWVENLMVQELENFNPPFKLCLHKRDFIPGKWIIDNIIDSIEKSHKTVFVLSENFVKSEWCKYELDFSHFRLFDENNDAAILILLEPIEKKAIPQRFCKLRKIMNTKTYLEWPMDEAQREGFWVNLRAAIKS

SMILES: Cc1cc(N2CCc3c(c(C)nn3CC34CCC(NC(=O)[C@@H]5COCCN5)(CC3)CC4)C2)c2cnn(C)c2n1 [MHV370, (S)-N-(4-((5-(1,6-dimethyl-1H-pyrazolo[3,4-b]pyridin-4-yl)-3-methyl-4,5,6,7-tetrahydro-1H-pyrazolo[4,3-c]pyridin-1-yl)methyl)bicyclo[2.2.2]octan-1-yl)morpholine-3-carboxamide]
- pIC50 (TLR9 [1]): 5.89
- pIC50 (TLR9 [2]): < 5.00
- functional inhibition of TLR9 (TLR9 [2]; mouse blood, up to 10 μM): did not show functional inhibition
- mode of antagonism (Schild analysis) (TLR7/8): competitive and reversible antagonist
- TLR7-dependent IFN-α and TNF production in plasma (TLR7): efficiently inhibited
- expression of a five-panel ISG signature [3]: strongly suppressed
- interference with cytokine secretion, TLR1/2 agonist (TLR1/2): did not significantly interfere
